Test results taken from ChEMBL document CHEMBL1155940, “Synthesis and preliminary pharmacological evaluation of novel derivatives of L-beta-threo-benzylaspartate as inhibitors of the neuronal glutamate transporter EAAT3” (Bioorg Med Chem, 2008).

Assays:
[1] = target: T1, Excitatory amino acid transporter 3 (Homo sapiens) (UniProt P43005); assay: Residual [3H]D-aspartate uptake at human EAAT3 expressed in mouse C17.2 cells at 100 uM relative to control
T1 sequence (whole entry): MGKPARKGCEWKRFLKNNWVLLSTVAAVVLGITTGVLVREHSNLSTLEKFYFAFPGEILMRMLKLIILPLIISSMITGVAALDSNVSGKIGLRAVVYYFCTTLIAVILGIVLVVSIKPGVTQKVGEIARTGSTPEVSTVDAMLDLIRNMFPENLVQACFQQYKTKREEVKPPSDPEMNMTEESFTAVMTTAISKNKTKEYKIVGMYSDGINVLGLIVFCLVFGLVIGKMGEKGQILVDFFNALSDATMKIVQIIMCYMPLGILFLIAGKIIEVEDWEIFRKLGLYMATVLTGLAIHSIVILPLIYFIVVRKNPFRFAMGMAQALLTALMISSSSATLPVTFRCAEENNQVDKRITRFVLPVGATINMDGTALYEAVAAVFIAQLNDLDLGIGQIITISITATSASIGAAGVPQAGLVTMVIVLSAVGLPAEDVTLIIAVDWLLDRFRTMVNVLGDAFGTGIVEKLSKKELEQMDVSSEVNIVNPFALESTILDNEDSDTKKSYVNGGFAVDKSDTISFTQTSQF

Homo sapiens [2] = organism: Homo sapiens; assay: Selectivity for human EAAT3 over human EAAT2 expressed in mouse C17.2 cells; type: cell-based
Homo sapiens [3] = organism: Homo sapiens; assay: Selectivity for human EAAT3 over human EAAT1 expressed in mouse C17.2 cells; type: cell-based
[4] = target: T2, Excitatory amino acid transporter 3 (Homo sapiens, UniProt P43005); assay: Displacement of [3H]D-aspartate from human EAAT3 expressed in mouse C17.2 cells; type: cell-based
T2 sequence (P43005 whole entry): T1 sequence (whole entry)
Outline: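 C17.2 neuroprogenitor cells (passages 10–20) seeded at 5 × 10^4/well, transiently transfected with human EAAT3 plasmid 24 h after plating, assayed 24 h later. Cells preincubated 5 min at 37°C in HEPES-buffered saline, pH 7.4, then given 1 µM 3H-D-aspartate with varying inhibitor concentrations. Rinsed with ice-cold buffer after uptake and read by scintillation counting. Corrected for 4°C background. IC50 from a one-site fit, ±SEM.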

| Structure (SMILES) | residual activity [1] [%] | also measured |
| --- | --- | --- |
| N[C@H](C(=O)O)[C@H](Cc1ccccc1)C(=O)O | 1 | fold change (FC) (Homo sapiens [2]): 10; fold change (FC) (Homo sapiens [3]): 10 |
| N[C@H](C(=O)O)C(Cc1cccc(Br)c1)C(=O)O (mixture of isomers) | 8 | – |
| N[C@H](C(=O)O)C(Cc1cccc([N+](=O)[O-])c1)C(=O)O (mixture of isomers) | 29 | – |
| N[C@H](C(=O)O)C(Cc1ccc(F)cc1)C(=O)O (mixture of isomers) | 7 | – |
| N[C@H](C(=O)O)C(Cc1ccccc1)C(=O)O (stereo not given in full) | 4 | – |
| N[C@H](C(=O)O)C(Cc1ccc2ccccc2c1)C(=O)O (stereo not given in full) | 68 | – |
| N[C@H](C(=O)O)[C@H](Cc1cccc(F)c1)C(=O)O | – | IC50 [4]: 2.46 µM |
| N[C@H](C(=O)O)[C@@H](Cc1cccc(F)c1)C(=O)O | – | IC50 [4]: 21.1 µM |
| Cc1cc(C)cc(CC(C(=O)O)[C@H](N)C(=O)O)c1 (mixture of isomers) | 36 | – |
| N[C@H](C(=O)O)C(Cc1c(Cl)cccc1Cl)C(=O)O (stereo not given in full) | 86 | – |
| N[C@H](C(=O)O)C(Cc1cccc(F)c1)C(=O)O (stereo not given in full) | 0 | – |
| Cc1cccc(CC(C(=O)O)[C@H](N)C(=O)O)c1 (mixture of isomers) | 33 | – |
| N[C@H](C(=O)O)C(Cc1ccc([N+](=O)[O-])cc1)C(=O)O (stereo not given in full) | 65 | – |
